EphB4 antag – antagonists of human EphB4-ephrin-B2 interaction; P54760; EphB4 LBD / TNYL-RAW-Alexa532 peptide, fluorescence polarization; inhibition, % at 7 µM; actives 0.15% (n = 97,000);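 active = inhibition above the screen-wide mean inhibition plus 3 SD, cut at about 15% in these data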
PostGolgi ctrl – inhibits growth of the yeast control strain. efflux-deficient yeast background strain, growth absorbance A615, 16 h. inhibition, % at 10 µM. actives 5% (n = 98,000). AID 738
Ecoli WT expand – blocks growth of wild type E. coli BW25113; OD600 absorbance; growth inhibition, % at 100 µM; actives 0.15% (n = 98,000); AID 710;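 active = growth inhibition above about 50% at one test dose, limit read from the data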;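 note: growth measured after 20 h incubation at 37 °C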
PostGolgi yeast – growth inhibition of a yeast mutant, post-Golgi transport screen | post-Golgi transport phenotypic cell assay | actives 0.9% (n = 98,000) | inhibition, % at 10 µM;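 note: yeast cells grown in 1536-well plates; yeast grown about 18 h at 30C before absorbance read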
Ecoli tolC – growth inhibitors of E. coli BW25113 tolC mutant | OD615 | actives 2.2% (n = 65,000) | growth inhibition, % at 10 µM (by protocol);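 active = growth inhibition at or above a cutoff equal to the mean over every tested compound plus 3 SD, cut at about 60% in these data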;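 note: growth measured after 20 h incubation at 37 °C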
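Signal: optical density read at 615 nm; Assay system: E. coli ΔtolC::kan strain BW25113; Times: 20 h incubation with compound, 37 °C; Dosing: 10 µM final, single dose.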
Numbers stand for hits; – = inactive; · = not tested or not shown. Sampled rows, rich in hits. Any-hit rate of the full collection: about 6%. Cut-off read from the data, not from the text of the source, unless noted: active = inhibition above about 30%; inactive = the rest.

SMILES | EphB4 antag | PostGolgi ctrl | Ecoli WT expand | PostGolgi yeast | Ecoli tolC
CCN(CC)c1ccc(C2Nc3cccc4cccc(c34)N2)c(O)c1 | – | · | · | · | –
COc1ccccc1N1CCN(C(=O)c2cc(-c3cccc(Cl)c3)on2)CC1 | – | – | – | – | 69
Cc1ccc(-c2cc(C(=O)NCCCn3ccnc3)c3cc(Br)ccc3n2)o1 | – | – | – | – | –
O=C(CS(=O)(=O)c1c[nH]c2ccccc12)NC1CCCCC1 | – | – | – | – | ·
CCOc1ccc(NC(=O)CSc2nnc(Cn3cnc4ccccc43)n2C)cc1 | – | · | · | · | ·
N=c1nc(N)nc2n1NC(c1ccc(F)cc1)=CS2 | – | – | – | 99 | –
COC(=O)c1sc(NC(=O)C2CCCCC2C(=O)O)c(C(=O)OC)c1C (centres undefined) | · | – | – | – | –
CC(C)C(c1nnnn1C1CCCC1)N1CCCc2ccccc21 (centres undefined) | – | – | – | – | 74
CCC(=O)N(C)/C=C1\Sc2ccccc2C1=O | – | – | – | – | ·
CCSc1nnc(NC(=O)NCC(F)(F)F)s1 | · | – | – | 45.3 | –
O=C(Nc1ccccc1N1CCN(C(=O)c2ccccc2)CC1)c1cc(Br)ccc1Cl | – | 31 | – | – | ·
CCc1ccc2[nH]c(=O)c(C(c3nnnn3CC3CCCO3)N3CCN4CCCC4C3)cc2c1 (centres undefined) | – | 30 | – | – | –
O=C(Nc1ccccc1N1CCCC1)c1cccnc1Cl | – | · | · | · | ·
CN(C)c1ccc(-c2nnn(Cc3ccccc3Br)n2)cc1 | – | 31 | – | – | –
O=C(C1CCCN(S(=O)(=O)c2ccc(Cl)cc2)C1)N(Cc1cccs1)C1CC1 (centres undefined) | · | – | – | 94 | –
COc1ccc(S(=O)(=O)NCCSCc2ccccc2C)cc1Br | – | 36 | – | – | ·
O=C(CSc1n[nH]c(-c2ccccc2)n1)c1ccccc1 | – | – | – | – | –
O=CN1Cc2[nH]c3ccccc3c2N(c2ccc(Cl)cc2)C1=O | – | – | – | – | –
Cc1cc(N2CCN(C(=O)c3ccco3)CC2)n2nc(C)nc2n1 | · | · | · | · | –
COC(=O)c1ccc(NC(=O)C2CC2)o1 | – | – | – | – | ·
Brc1ccc(-c2cn3c(n2)CCc2ccc4cccnc4c2-3)cc1 | – | 59 | – | 52 | ·
Cc1nc2ccccc2c2oc(C(=O)N3CCc4ccccc4C3)cc12 | – | 35.2 | – | – | –
Cc1cc2c3nonc3ccc2n1-c1ccccc1 | – | 34.6 | – | – | –
O=C(CSc1nnc(-c2ccncc2)n1-c1ccc(Cl)cc1)NCc1cccs1 | – | – | – | – | ·
COc1ccc(-c2nnc(SCc3nc4ccccc4s3)n2C(C)C)cc1 | – | 30 | – | – | ·
SMILES | EphB4 antag | PostGolgi ctrl | Ecoli WT expand | PostGolgi yeast | Ecoli tolC
O=C(NC1CCCCC1)c1nc2c(nnn2Cc2ccccc2Cl)c(=O)[nH]1 | – | – | – | – | 75.8
O=C(COC(=O)c1cc2ccccc2o1)c1ccccc1 | · | – | – | – | –
CC(C)CC(=O)NC(=S)NCCc1ccccc1 | 16 | – | – | – | ·
COc1ccc2[nH]c(=O)c(C(c3nnnn3CC3CCCO3)N3CCc4ccccc4C3)cc2c1 (centres undefined) | – | 38 | – | – | –
COc1ccccc1C(=O)Nc1ccccc1SC | – | – | – | – | –
CCc1c(O)nc(SCC(=O)Nc2ccc(C)cc2)n(C2CCCCC2)c1=O | – | – | – | – | 78
CC(C)(C)n1nnnc1C(c1cccs1)N1CCCc2ccccc21 (centres undefined) | – | – | – | – | 82
CCSc1nnc(NC(=O)c2ccccc2)s1 | · | · | · | · | –
Cc1cc2oc(=O)cc(COC(=O)c3cccc(N(C)C)c3)c2cc1C | · | · | · | · | –
CCSc1nnc(NC(=O)c2cc(C)on2)s1 | – | 32.8 | – | – | –
COc1cc(OC)c(OC)cc1/C=N/N(C)c1ccccc1 | – | 45 | – | – | ·
Cc1cc(C)c2cc(CN(CCO)C(=O)Nc3ccc(Cl)cc3)c(=O)[nH]c2c1 | · | 47 | – | – | –
Cc1ccc(N(C)C(=O)N2CCN(S(=O)(=O)c3c(C)cc(C)cc3C)CC2)cc1 | – | – | – | – | ·
Cc1cccc(S(=O)(=O)C(C#N)c2nc3ccccc3nc2N2CCOCC2)c1 (centres undefined) | – | – | – | – | –
O=C(c1ccc(F)cc1)c1ccc(N2CCCC2)cc1 | – | 42 | – | – | –
COCc1c(C(=O)N2CCN(c3ccc(C(F)(F)F)cn3)CC2)oc2ccccc12 | – | – | – | – | ·
COc1ccc(NC(=O)N2CCC(c3nc(-c4cccs4)no3)CC2)cc1 | – | – | – | – | –
